Test results reported in ChEMBL document CHEMBL4017489, “Design, Synthesis, and Evaluation of New Selective NM23-H2 Binders as c-MYC Transcription Inhibitors via Disruption of the NM23-H2/G-Quadruplex Interaction” (J Med Chem, 2017).
Calls of active or inactive are those of the source. No cut-off for these calls is given here.

Columns and labels:
[1] = tested on: SiHa; assay: Cell cycle arrest in human SiHa cells assessed as accumulation at G0/G1 phase at 2 uM after 6 hrs by propidium iodide staining based flow cytometry (reference value: 48 %); format: functional
Outline: (§1)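 SiHa cells plated 24 h, treated at 2 μM for 3–48 h; fixed in ice-cold 70% ethanol overnight, RNase A 20 μg/mL 37 °C 30 min, PI-stained, flow cytometry at 488 nm; phase percentages quantified; at least three experiments.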

[2] = Anticlonogenic activity against mouse primary mesangial cells at 0.03125 to 0.5 uM after 14 days by crystal violet staining based assay; format: ADME; conditions: primary mesangial cell, 336 h
Outline: (§2)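 Colony formation: SiHa cells and primary cultured mouse mesangial cells exposed to 0.5, 0.25, 0.125, 0.0625 and 0.03125 μM for 14 days, DMSO as negative control; three repeats.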

[3] = tested on: SiHa; assay: Cell cycle arrest in human SiHa cells assessed as accumulation at G2/M phase at 2 uM after 6 hrs by propidium iodide staining based flow cytometry (reference value: 39 %); format: functional
Outline: (§3)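 SiHa cells (2.0 × 10^5 per well) plated 24 h, then exposed to 2 μM compound or left untreated for 3, 6, 9, 12, 24, 36 or 48 h. Cells washed in PBS, fixed overnight in ice-cold 70% ethanol, treated with 20 μg/mL RNase A for 30 min at 37 °C, stained with PI, and read by flow cytometry at 488 nm. Phase percentages compared with untreated control; at least three experiments.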

[4] = tested on: SiHa; assay: Cell cycle arrest in human SiHa cells assessed as accumulation at G0/G1 phase at 2 uM after 12 hrs by propidium iodide staining based flow cytometry (reference value: 48 %); format: functional; outline: as §1
[5] = tested on: SiHa; assay: Induction of apoptosis in human SiHa cells assessed as late apoptotic cells at 0.5 uM after 48 hrs by Annexin V-FITC/propidium iodide based flow cytometric analysis (reference value: 0.7 %); format: functional
[6] = tested on: SiHa; assay: Anticlonogenic activity against human SiHa cells up to 0.5 uM after 14 days by crystal violet staining based assay; format: functional, cell-based; outline: as §2
[7] = tested on: SiHa; assay: Cell cycle arrest in human SiHa cells assessed as accumulation at G0/G1 phase at 2 uM after 9 hrs by propidium iodide staining based flow cytometry (reference value: 48 %); format: functional; outline: as §1
[8] = Binding affinity to Htg21 telomeric G-quadruplex DNA (unknown origin) at 40 uM after 30 mins by SPR analysis
[9] = tested on: SiHa; assay: Induction of apoptosis in human SiHa cells assessed as late apoptotic cells at 2 uM after 48 hrs by Annexin V-FITC/propidium iodide based flow cytometric analysis (reference value: 0.7 %); format: functional
[10] = tested on: SiHa; assay: Down regulation of CDK6 expression in human SiHa cells at 0.5 to 2 uM after 24 to 48 hrs by Western blot analysis; format: functional, cell-based
Outline: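 SiHa cells (2.0 × 10^5) treated with compound at various concentrations for 24 or 48 h, then lysed at 4 °C. Protein measured by BCA; 30 μg run on 10% SDS-PAGE and transferred to nitrocellulose. Membranes blocked in 5% milk, probed with primary antibodies overnight at 4 °C, then HRP secondary for 2 h, and detected by chemiluminescence. Bands quantified by densitometry; at least three experiments.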

[11] = tested on: Mus musculus; assay: Toxicity in BALB/C nude mouse xenografted with human SiHa cells assessed as discomfort at 2.5 to 5 mg/kg, ip administered daily after 3 weeks; format: organism-based; conditions: in vivo, 504 h
Outline: (§4)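 SiHa cells implanted in the right armpit of BALB/c nu/nu mice. At approximately 50 mm3, mice randomized (n = 8/group) to vehicle, compound 2.5 or 5.0 mg/kg, or doxorubicin 1.0 mg/kg, given ip daily for 3 weeks. Body weight and signs of pain, distress or discomfort monitored; tumors excised and weighed. Data given as mean ± SEM, t test against vehicle.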

[12] = tested on: SiHa; assay: Antitumor activity against human SiHa cells xenografted in BALB/C nude mouse assessed as tumor growth inhibition at 5 mg/kg, ip administered daily after 3 weeks relative to control; format: functional; conditions: 504 h, read-out: TGI
[13] = Binding affinity to biotin-labeled 18-mer duplex DNA hairpin (unknown origin) at 40 uM after 30 mins by SPR analysis
[14] = tested on: SiHa; assay: Cell cycle arrest in human SiHa cells assessed as accumulation at G0/G1 phase at 2 uM after 48 hrs by propidium iodide staining based flow cytometry (reference value: 48 %); format: functional; outline: as §1
[15] = tested on: SiHa; assay: Cell cycle arrest in human SiHa cells assessed as accumulation at G2/M phase at 2 uM after 3 hrs by propidium iodide staining based flow cytometry (reference value: 39%); format: functional; outline: as §1
[16] = tested on: SiHa; assay: Antiproliferative activity against human SiHa cells after 48 hrs by MTT assay; format: functional, cell-based
[17] = target: T1, Nucleoside diphosphate kinase B (Homo sapiens, UniProt P22392, D54A); assay: Binding affinity to NM23-H2 D54A mutant (unknown origin) by SPR analysis
T1 sequence (P22392 whole entry D54A): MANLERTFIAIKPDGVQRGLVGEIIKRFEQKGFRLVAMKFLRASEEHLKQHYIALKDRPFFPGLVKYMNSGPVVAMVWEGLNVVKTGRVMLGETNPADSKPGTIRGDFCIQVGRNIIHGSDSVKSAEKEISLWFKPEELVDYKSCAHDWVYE

[18] = target: T2, Nucleoside diphosphate kinase B (Homo sapiens, UniProt P22392); assay: Binding affinity to NM23-H2 (unknown origin) assessed as reduction in protein interaction with Pu22 c-myc G-quadruplex DNA after 1 hr by EMSA
T2 sequence (P22392 whole entry): as the sequence (P22392 whole entry D54A) above, with A54D counted along it

[19] = tested on: Mus musculus; assay: Toxicity in BALB/C nude mouse xenografted with human SiHa cells assessed as pain at 2.5 to 5 mg/kg, ip administered daily after 3 weeks; format: organism-based; conditions: in vivo, 504 h; outline: as §4
[20] = tested on: SiHa; assay: Cell cycle arrest in human SiHa cells assessed as accumulation at G2/M phase at 2 uM after 48 hrs by propidium iodide staining based flow cytometry (reference value: 39 %); format: functional; outline: as §3
[21] = tested on: SiHa; assay: Antitumor activity against human SiHa cells xenografted in BALB/C nude mouse assessed as tumor growth inhibition at 2.5 mg/kg, ip administered daily after 3 weeks relative to control; format: functional; conditions: 504 h, read-out: TGI
[22] = target: T1, Nucleoside diphosphate kinase B; assay: Binding affinity to N-terminal NT-647-NHS labeled NM23-H2 D54A mutant (unknown origin) after 30 mins by MST analysis
[23] = Binding affinity to N-terminal NT-647-NHS labeled NM23-H2 D121A mutant (unknown origin) after 30 mins by MST analysis; set-up: species or system Homo sapiens
[24] = target: T2, Nucleoside diphosphate kinase B; assay: Binding affinity to NM23-H2 in human SiHa cells assessed as disruption of protein interaction with c-myc G-quadruplex DNA by measuring decrease in c-MYC mRNA level after 9 hrs by RT-PCR analysis; format: cell-based
Outline: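 SiHa cells treated at 0, 0.5, 1.0, 2.0 μM for 9 h; TRIzol RNA, 1.5 μg reverse-transcribed with oligo(dT); semiquantitative PCR, 30 cycles, 58 °C annealing; bands normalized to β-actin, untreated 100%; three repeats.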

[25] = tested on: SiHa; assay: Cell cycle arrest in human SiHa cells assessed as accumulation at G2/M phase at 2 uM after 24 hrs by propidium iodide staining based flow cytometry (reference value: 39 %); format: functional; outline: as §1
[26] = tested on: SiHa; assay: Induction of apoptosis in human SiHa cells assessed as early apoptotic cells at 2 uM after 48 hrs by Annexin V-FITC/propidium iodide based flow cytometric analysis (reference value: 1.4 %); format: functional
[27] = tested on: SiHa; assay: Cell cycle arrest in human SiHa cells assessed as accumulation at S phase at 2 uM after 6 hrs by propidium iodide staining based flow cytometry (reference value: 13 %); format: functional; outline: as §3
[28] = tested on: Nucleoside diphosphate kinase B (Homo sapiens), P22392 [F60A]; assay: Binding affinity to N-terminal NT-647-NHS labeled NM23-H2 F60A mutant (unknown origin) up to 50 uM by SPR analysis
Chain of Nucleoside diphosphate kinase B (Homo sapiens), P22392 [F60A] (P22392 whole entry F60A): as the sequence (P22392 whole entry D54A) above, with A54D, F60A counted along it

Activity [8]: inactive
Activity [13]: inactive
Kd [17]: 18.4 µM
Activity [18]: Dose-dependent effect
Kd [22]: 4.6 µM
Kd [23]: 94.1 µM
Activity [24]: Dose-dependent effect
Activity [28]: inactive
Compound: CN(C)CCCNc1cc2nc3n(c(=O)c2cc1F)CC/C3=C\c1ccc(OCc2ccccc2)cc1O
Activity [1]: 62%
Activity [2]: Non-Toxic
Activity [3]: 26%
Activity [4]: 54%
Activity [5]: 5.1%
Activity [6]: Active
Activity [7]: 67%
Activity [9]: 90.3%
Activity [10]: Active
Activity [11]: Non-Toxic
inhibition in vivo at 5 mg/kg [12]: 64.8%
Activity [14]: 0%
Activity [15]: 38%
IC50 [16]: 1.78 µM
Activity [19]: Non-Toxic
Activity [20]: 0%
inhibition in vivo at 2.5 mg/kg [21]: 48%
Activity [25]: 8%
Activity [26]: 4.8%
Activity [27]: 12%
